The source made the active and inactive calls. The calls are words filed in the database; no cut-off is given here.

The values below come from ChEMBL document CHEMBL2203081 (Bioorg Med Chem Lett, 2012).

Test [1] addresses Dual specificity tyrosine-phosphorylation-regulated kinase 1A (Homo sapiens) (UniProt Q13627). Kind of test: Inhibition of DYRK1A assessed as residual activity at 10 uM. In outline: (§1)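 Standard radioactivity-based enzymatic kinase assays on a 131-kinase panel run by the Dundee profiling service; residual kinase activity recorded.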
Test [2] has as its target Serine/threonine-protein kinase PLK2 (Homo sapiens) (UniProt Q9NYY3). Kind of test: Inhibition of PLK2 assessed as residual activity at 10 uM relative to control.
Test [3] deals with Mast/stem cell growth factor receptor Kit (Homo sapiens) (UniProt P10721). Kind of test: Inhibition of KIT assessed as residual activity at 10 uM relative to control.
Test [4] has as its target Rho-associated protein kinase 2 (Homo sapiens) (UniProt O75116). Briefly: Inhibition of ROCK2 assessed as residual activity at 10 uM relative to control.
In test [5] the target is Myosin light chain kinase family member 4 (Homo sapiens) (UniProt Q86YV6). Briefly: Inhibition of MYLK4 assessed as residual activity at 10 uM relative to control.
Sequence of Myosin light chain kinase family member 4 (Homo sapiens) (Q86YV6 whole entry): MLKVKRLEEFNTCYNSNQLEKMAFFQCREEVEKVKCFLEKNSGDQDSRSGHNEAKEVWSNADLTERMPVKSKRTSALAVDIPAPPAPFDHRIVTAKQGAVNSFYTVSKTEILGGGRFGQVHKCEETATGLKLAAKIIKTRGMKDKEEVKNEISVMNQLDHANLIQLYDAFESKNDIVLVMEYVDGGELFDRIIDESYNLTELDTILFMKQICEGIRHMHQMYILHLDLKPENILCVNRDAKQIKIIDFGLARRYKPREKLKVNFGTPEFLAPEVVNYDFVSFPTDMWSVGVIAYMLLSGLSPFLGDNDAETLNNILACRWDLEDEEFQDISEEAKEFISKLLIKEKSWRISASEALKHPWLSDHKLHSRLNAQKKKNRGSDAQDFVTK
The target in test [6] is Serine/threonine-protein kinase MRCK alpha (Homo sapiens) (UniProt Q5VT25). Briefly: Inhibition of MRCKA assessed as residual activity at 10 uM relative to control.
Test [7] deals with Mitogen-activated protein kinase 4 (Homo sapiens) (UniProt P31152). Kind of test: Inhibition of ERK4 assessed as residual activity at 10 uM relative to control.
The target of test [8] is Mitogen-activated protein kinase 13 (Homo sapiens) (UniProt O15264). Briefly: Inhibition of p38-delta assessed as residual activity at 10 uM relative to control.
Sequence of Mitogen-activated protein kinase 13 (Homo sapiens) (O15264 whole entry, canonical isoform): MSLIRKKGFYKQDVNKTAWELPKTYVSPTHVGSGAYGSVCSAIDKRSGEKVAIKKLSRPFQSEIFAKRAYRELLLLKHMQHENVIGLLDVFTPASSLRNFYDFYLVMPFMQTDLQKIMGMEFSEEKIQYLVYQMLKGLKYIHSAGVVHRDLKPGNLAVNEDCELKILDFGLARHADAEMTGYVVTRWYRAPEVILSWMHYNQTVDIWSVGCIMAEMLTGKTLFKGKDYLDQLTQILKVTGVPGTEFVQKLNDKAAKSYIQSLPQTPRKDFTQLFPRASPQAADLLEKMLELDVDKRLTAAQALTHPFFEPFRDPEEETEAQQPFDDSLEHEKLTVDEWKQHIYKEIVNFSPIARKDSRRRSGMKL
For test [9], the target named is Phosphorylase b kinase gamma catalytic chain, skeletal muscle/heart isoform (Homo sapiens) (UniProt Q16816). Kind of test: Inhibition of PHKG1 assessed as residual activity at 10 uM relative to control.
Sequence of Phosphorylase b kinase gamma catalytic chain, skeletal muscle/heart isoform (Homo sapiens) (Q16816 whole entry, looked up, canonical isoform): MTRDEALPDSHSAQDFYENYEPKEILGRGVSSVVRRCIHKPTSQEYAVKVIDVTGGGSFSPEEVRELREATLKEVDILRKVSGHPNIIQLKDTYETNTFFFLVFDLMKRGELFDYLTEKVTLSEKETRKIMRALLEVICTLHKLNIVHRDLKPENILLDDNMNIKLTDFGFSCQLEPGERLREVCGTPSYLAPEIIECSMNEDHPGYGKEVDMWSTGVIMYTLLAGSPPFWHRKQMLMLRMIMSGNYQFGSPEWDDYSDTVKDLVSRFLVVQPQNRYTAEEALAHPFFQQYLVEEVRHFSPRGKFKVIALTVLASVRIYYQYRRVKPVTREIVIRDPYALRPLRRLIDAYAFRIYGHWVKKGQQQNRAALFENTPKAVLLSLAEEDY
Test [10] concerns the target Casein kinase I isoform delta (Homo sapiens) (UniProt P48730). Kind of test: Inhibition of CK1d assessed as residual activity at 1 uM. In outline:
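Radioactivity-based enzymatic assay against a panel of 131 kinases (Dundee profiling). Activity remaining was measured with compound present at the stated concentration.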

Test [11] addresses Tyrosine-protein kinase CSK (Homo sapiens) (UniProt P41240). Kind of test: Inhibition of CSK assessed as residual activity at 10 uM. In outline: as §1
The target in test [12] is Tyrosine-protein kinase Lck (Homo sapiens) (UniProt P06239). Briefly: Inhibition of Lck assessed as residual activity at 1 uM.
Sequence of Tyrosine-protein kinase Lck (Homo sapiens) (P06239 2-509 limits assumed): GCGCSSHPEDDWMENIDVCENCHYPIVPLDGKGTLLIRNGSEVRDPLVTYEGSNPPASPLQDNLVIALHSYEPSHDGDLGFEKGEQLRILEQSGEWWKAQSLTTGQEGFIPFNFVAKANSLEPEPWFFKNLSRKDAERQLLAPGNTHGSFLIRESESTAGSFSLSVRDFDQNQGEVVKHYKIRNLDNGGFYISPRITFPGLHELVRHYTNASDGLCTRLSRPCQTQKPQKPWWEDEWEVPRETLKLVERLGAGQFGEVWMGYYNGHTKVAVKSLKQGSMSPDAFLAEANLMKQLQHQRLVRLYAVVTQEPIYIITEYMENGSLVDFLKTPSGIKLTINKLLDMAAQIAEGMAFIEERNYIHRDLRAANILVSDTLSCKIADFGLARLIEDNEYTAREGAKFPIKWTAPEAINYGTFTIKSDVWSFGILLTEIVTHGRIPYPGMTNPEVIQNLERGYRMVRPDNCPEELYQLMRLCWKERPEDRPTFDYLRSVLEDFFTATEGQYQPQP
Test [13] deals with Dual specificity protein kinase CLK3 (Homo sapiens) (UniProt P49761). Kind of test: Inhibition of CLK3 assessed as residual activity at 10 uM relative to control. An outline of the steps: (§2)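 Competition kinase-binding assay (KINOMEscan) across a non-redundant panel of 329 kinases beyond the radiometric panel; residual binding expressed relative to control.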
Sequence of Dual specificity protein kinase CLK3 (Homo sapiens) (P49761 whole entry, looked up): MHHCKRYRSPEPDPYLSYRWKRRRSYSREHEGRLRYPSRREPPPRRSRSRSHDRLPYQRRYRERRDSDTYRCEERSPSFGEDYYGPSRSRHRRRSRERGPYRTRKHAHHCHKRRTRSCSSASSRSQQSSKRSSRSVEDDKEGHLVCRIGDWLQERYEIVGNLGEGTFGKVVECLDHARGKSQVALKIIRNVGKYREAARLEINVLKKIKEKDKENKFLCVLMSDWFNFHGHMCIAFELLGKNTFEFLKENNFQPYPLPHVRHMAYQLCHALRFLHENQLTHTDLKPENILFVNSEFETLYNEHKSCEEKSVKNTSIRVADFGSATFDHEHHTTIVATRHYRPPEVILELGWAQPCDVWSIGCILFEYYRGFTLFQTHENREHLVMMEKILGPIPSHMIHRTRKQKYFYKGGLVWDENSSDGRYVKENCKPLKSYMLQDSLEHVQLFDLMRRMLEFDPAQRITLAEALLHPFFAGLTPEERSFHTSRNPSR
The target of test [14] is T1, Serine/threonine-protein kinase D1 (Homo sapiens) (UniProt Q15139).
T1 sequence (whole entry): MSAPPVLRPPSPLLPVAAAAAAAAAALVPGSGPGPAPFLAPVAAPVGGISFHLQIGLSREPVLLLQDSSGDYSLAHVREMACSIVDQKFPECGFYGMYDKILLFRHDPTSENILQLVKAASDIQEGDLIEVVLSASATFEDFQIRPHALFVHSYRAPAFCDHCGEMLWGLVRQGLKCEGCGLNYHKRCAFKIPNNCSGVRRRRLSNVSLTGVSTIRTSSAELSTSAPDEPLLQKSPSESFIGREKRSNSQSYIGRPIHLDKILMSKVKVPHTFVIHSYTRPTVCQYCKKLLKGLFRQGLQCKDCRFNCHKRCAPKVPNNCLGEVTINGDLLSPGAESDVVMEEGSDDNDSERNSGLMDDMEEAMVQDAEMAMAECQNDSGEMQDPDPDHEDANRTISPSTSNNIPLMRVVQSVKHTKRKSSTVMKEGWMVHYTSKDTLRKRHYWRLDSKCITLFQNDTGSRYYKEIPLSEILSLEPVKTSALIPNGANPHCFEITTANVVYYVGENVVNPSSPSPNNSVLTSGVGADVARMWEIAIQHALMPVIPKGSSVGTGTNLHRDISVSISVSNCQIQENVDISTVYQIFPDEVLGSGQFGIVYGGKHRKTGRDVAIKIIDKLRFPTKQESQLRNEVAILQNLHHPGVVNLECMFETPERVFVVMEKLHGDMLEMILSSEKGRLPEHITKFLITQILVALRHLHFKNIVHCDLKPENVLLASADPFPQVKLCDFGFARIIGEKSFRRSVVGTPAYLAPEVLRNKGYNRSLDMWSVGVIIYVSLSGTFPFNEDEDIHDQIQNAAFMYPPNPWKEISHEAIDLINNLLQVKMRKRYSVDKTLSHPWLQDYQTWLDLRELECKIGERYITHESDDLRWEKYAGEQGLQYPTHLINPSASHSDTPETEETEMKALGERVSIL
Briefly: Inhibition of PRKD1 assessed as residual activity at 10 uM relative to control.

The target in test [15] is Casein kinase II subunit alpha' (Homo sapiens) (UniProt P19784). Briefly: Inhibition of CSNK2A2 assessed as residual activity at 10 uM relative to control. In outline:
as §2

The target of test [16] is T2, Serine/threonine-protein kinase STK11 (Homo sapiens) (UniProt Q15831).
T2 sequence (whole entry): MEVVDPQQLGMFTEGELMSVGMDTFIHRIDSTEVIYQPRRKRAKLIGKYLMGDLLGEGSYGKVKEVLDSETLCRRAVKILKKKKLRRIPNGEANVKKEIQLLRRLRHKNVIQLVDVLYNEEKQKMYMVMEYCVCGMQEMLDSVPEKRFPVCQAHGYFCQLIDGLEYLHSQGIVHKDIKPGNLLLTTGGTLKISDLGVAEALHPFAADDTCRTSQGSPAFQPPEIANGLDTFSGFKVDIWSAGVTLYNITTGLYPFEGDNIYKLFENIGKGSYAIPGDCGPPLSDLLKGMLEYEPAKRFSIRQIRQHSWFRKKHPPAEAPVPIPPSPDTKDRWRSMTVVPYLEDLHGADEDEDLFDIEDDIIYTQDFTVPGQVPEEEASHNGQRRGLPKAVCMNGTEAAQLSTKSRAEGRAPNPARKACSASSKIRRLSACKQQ
Briefly: Inhibition of LKB1 assessed as residual activity at 1 uM.

Test [17] has as its target Serine/threonine-protein kinase SIK2 (Homo sapiens) (UniProt Q9H0K1). Briefly: Inhibition of SIK2 assessed as residual activity at 10 uM relative to control.
The target in test [18] is Macrophage colony-stimulating factor 1 receptor (Homo sapiens) (UniProt P07333). Kind of test: Inhibition of CSF1R assessed as residual activity at 10 uM relative to control. An outline of the steps: as §2
The next test deals with Mus musculus. Kind of test: Inhibition of LRRK2 in mouse assessed as inhibition of Ser910 autophosphorylation in spleen at 100 mg/kg, ip by immunoblot method. The arrangement: dose 100 mg/kg. The test is classed as functional, organism-based.
Test [19] addresses Ephrin type-B receptor 4 (Homo sapiens) (UniProt P54760). Kind of test: Inhibition of EPH-B4 assessed as residual activity at 1 uM. An outline of the steps:
as §1

Test [20] has as its target Cyclin-dependent kinase 2/cyclin A (Homo sapiens) (UniProt P24941+P20248+P78396). Kind of test: Inhibition of CDK2-Cyclin A assessed as residual activity at 10 uM. It counts as protein-complex assay.

Sequence of Serine/threonine-protein kinase PLK2 (Homo sapiens) (Q9NYY3 whole entry, looked up): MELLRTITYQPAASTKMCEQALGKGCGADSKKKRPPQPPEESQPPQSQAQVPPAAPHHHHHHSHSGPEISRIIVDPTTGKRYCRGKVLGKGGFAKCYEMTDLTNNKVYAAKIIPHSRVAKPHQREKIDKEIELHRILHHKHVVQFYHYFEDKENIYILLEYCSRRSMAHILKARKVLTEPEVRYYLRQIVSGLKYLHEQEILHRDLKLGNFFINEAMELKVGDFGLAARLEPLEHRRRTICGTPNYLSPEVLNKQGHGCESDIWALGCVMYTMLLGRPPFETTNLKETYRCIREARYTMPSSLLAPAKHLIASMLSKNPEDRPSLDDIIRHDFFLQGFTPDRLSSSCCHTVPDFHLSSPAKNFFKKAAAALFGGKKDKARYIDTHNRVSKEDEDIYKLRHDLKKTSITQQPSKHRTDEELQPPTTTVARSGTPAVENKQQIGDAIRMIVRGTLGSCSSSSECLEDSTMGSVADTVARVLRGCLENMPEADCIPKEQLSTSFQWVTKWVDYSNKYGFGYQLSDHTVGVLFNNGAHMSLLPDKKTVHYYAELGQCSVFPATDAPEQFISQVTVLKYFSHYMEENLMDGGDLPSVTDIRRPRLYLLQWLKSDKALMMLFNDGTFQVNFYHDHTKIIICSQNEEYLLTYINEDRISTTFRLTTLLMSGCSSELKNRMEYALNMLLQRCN
Sequence of Serine/threonine-protein kinase SIK2 (Homo sapiens) (Q9H0K1 whole entry, looked up): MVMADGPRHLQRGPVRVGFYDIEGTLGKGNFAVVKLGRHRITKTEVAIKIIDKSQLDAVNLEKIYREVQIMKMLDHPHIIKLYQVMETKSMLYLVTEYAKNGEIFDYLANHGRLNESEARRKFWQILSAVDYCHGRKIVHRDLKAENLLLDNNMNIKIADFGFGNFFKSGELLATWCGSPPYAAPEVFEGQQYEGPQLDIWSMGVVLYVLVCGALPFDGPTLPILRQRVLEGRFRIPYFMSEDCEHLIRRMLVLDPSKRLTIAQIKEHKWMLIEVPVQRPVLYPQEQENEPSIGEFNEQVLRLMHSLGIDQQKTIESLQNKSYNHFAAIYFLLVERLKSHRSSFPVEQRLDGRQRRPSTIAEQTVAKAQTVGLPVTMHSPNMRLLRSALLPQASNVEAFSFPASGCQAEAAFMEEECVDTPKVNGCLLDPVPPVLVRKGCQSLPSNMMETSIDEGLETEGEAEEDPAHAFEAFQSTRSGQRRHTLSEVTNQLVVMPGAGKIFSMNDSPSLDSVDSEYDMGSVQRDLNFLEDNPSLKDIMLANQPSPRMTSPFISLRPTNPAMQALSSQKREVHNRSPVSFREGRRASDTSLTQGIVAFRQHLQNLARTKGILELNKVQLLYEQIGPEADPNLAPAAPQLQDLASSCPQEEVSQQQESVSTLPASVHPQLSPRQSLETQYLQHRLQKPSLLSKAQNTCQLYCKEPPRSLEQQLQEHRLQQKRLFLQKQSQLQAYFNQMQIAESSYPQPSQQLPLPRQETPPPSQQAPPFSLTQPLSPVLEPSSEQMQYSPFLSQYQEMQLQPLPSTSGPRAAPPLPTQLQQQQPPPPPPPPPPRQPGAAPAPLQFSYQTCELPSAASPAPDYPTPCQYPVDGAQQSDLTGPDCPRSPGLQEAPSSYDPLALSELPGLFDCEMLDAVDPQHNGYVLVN
Sequence of Casein kinase I isoform delta (Homo sapiens) (P48730 whole entry, looked up, canonical isoform): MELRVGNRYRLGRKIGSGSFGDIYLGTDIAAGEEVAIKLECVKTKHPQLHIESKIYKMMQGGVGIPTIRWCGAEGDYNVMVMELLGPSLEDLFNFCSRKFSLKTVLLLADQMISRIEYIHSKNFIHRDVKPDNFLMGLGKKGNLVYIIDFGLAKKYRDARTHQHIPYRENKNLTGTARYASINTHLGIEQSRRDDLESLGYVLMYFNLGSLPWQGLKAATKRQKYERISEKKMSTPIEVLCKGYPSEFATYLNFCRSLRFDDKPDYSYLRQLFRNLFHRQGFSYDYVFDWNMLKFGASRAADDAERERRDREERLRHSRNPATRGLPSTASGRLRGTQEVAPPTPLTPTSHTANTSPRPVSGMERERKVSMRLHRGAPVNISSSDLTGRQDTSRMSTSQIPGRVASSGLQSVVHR
Sequence of Tyrosine-protein kinase CSK (Homo sapiens) (P41240 2-450 limits assumed): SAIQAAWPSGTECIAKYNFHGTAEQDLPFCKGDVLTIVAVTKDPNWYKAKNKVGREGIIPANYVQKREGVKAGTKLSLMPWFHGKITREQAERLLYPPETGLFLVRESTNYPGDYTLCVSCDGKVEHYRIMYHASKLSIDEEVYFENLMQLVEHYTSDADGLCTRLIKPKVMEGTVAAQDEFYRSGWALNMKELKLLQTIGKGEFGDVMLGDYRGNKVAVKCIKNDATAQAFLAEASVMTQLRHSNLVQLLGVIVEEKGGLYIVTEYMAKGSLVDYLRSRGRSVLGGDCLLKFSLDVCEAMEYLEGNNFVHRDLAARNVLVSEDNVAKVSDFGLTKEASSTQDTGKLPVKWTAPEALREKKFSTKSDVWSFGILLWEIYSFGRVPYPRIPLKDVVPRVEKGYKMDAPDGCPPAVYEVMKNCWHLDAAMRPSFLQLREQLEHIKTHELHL
Sequence of Casein kinase II subunit alpha' (Homo sapiens) (P19784 whole entry, looked up): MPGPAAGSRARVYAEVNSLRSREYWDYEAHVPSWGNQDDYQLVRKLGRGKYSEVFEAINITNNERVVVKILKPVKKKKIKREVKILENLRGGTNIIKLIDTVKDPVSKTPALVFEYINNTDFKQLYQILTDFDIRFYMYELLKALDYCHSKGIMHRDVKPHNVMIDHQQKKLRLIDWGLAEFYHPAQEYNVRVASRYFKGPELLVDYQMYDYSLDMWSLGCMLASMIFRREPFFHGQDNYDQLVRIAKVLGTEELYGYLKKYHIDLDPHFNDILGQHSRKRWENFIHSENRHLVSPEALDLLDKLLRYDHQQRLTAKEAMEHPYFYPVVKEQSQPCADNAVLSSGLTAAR

For the compound `O=C(Nc1cccnc1)c1cc(-c2ccnc(F)c2)ccc1OCc1ccccc1`, the Activity in [1] was 104%; in test [2] it was 69%; in test [3], 39%; in test [4], 47%; in test [5] it was 80%; in test [6], 56%. In addition, the Activity in test [7] is 59%; in test [8], 75%; in test [9], 80%; in test [10] it was 107%; in [11], 114%; in test [12] it was 113%. For the same compound, the Activity amounted to 58% in [13]; 41% in test [14]; 70% in [15]; 97% in test [16]; 26% in [17]; 68% in test [18]. Moreover, the Activity in [19] stood at 118%; in test [20], 117%. The inhibition result in the test with Mus musculus was “Active”.
